Gli-Sufu antag: Gli-Sufu pathway antagonists, primary screen, luciferase luminescence, Sufu-KO-LIGHT cells, uHTS; Sufu-KO-LIGHT fibroblasts, Gli luciferase reporter luminescence; hit rate 0.74% among 340,000; AID 588413, 2011; inhibition, % at 5 µM;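 active = inhibition above about 55%, limit read from the data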;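 also: 0% = DMSO-treated cells and 100% = wells with medium but no cells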
XBP1 UPR activ: activators of adaptive XBP1 UPR arm, primary screen, cell-based, CHO-XBP1 luciferase reporter, luminescence, uHTS; IRE1-XBP1 UPR activation; percent of tunicamycin response, DMSO as zero; activation, % at 20 µM; hit rate 0.33% among 330,000;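 active = versus positive control, 20 µM dose yields 30% or more activation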;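 also: 100% = tunicamycin at 10 µg/mL and 0% = DMSO only wells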
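Material: CHO cell line with stable XBP1 luciferase reporter; buffer or medium: F12 medium containing 10% fetal bovine serum; compound: single point, 20 µM final compound, 1% DMSO; incubation: 6 h treatment, 37 °C; measured by: glow luminescence from Steady-Glo reagent; evaluation: activation, % of tunicamycin; control set: tunicamycin high, DMSO low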
697 NFkB inh: inhibitors of PMA/ionomycin-induced NF-kB reporter, 697 cells, primary screen, B-cell NF-kB inhibitor project, cell-based, luminescence, uHTS | hit rate 0.33% among 330,000 | 697 B-cell NF-kB luciferase reporter, 16 h | inhibition, % at 4 µM; in the data active = inhibition above about 35%
UPR CHOP act: activators of apoptotic CHOP UPR arm, primary screen, cell-based, CHO-CHOP luciferase reporter, luminescence, uHTS. UPR activation; percent of tunicamycin response over DMSO baseline. activation, % at 10 µM. hit rate 0.34% among 330,000. AID 449763, 2010;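 active = at 10 µM dose, activation of 40% or more, normalized to positive control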;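 also: 100% = tunicamycin at 10 µg/mL and 0% = DMSO alone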
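measured by = luciferase luminescence | assay system = CHO-CHOP cells, stable luciferase reporter of PERK-eIF2a-CHOP signalling | amount = 500 reporter cells seeded per well | timing = 6 h compound exposure at 37 °C after overnight seeding | controls = positive tunicamycin 10 µg/mL, negative DMSO alone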
Jurkat NFkB inh: inhibitors of induced NF-kB luciferase reporter, primary screen, TCR NF-kB activation inhibitor project, cell-based, luminescence, uHTS; Jurkat, PMA/ionomycin-induced NF-kB luciferase reporter; inhibition, % at 4 µM; hit rate 0.53% among 330,000; in the data active = inhibition above about 50%
CHOP inhibitor: inhibitors of CHOP promoter induction, primary screen, cell-based, unfolded protein response, luciferase reporter | AID 2732, 2010 | CHO-K1 CHOP-promoter luciferase, tunicamycin-induced, 15-18 h | hit rate 3.8% among 220,000 | inhibition, % at 10 µM;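 active = compounds that reduced the stress-induced luciferase reporter signal by more than about 70% of percent inhibition, limit read from the data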;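 also: 0% = tunicamycin plus vehicle and 100% = wells without tunicamycin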
Gli-Sufu confirm: Gli-SUFU pathway antagonists, confirmation, single concentration, luciferase luminescence, Sufu-KO-LIGHT cells; shares compounds with Gli-Sufu antag; Gli luciferase reporter; inhibition, % at 5 µM; hit rate 40% among 2,500; AID 602428, 2012;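 active = mean inhibition at 5 µM reaching about 45%, limit read from the data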;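 also: plate controls were DMSO-treated cells for no effect and wells lacking cells for full effect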
Gli cytotox: cytotoxicity in Sufu-KO-LIGHT cells, confirmation, cytotoxicity control for Gli-SUFU antagonist project, cell-based, ATP luminescence, single concentration. shares compounds with Gli-Sufu antag. hit rate 32% among 2,500. cytotoxicity, % at 5 µM;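 active = mean cytotoxicity at 5 µM above about 25%, limit read from the data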;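 also: cells exposed to compound overnight for roughly 16 to 18 hours; plate controls were DMSO wells with cells for no effect and medium without cells for full effect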
Wnt3a counter: Wnt3a reporter signal inhibition, confirmation, counter-screen for Gli-SUFU antagonist project, Wnt-LIGHT cells, luminescence, single concentration; shares compounds with Gli-Sufu antag; Wnt3a-driven luciferase reporter; inhibition, % at 6.25 µM; hit rate 20% among 2,500; AID 651995, 2013;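 active = mean inhibition above about 25%, limit read from the data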
* = called active by the depositor; . = not tested or not shown. Compounds with a hit are over-represented: about 3.9% of the library has one in this group of screens.

SMILES	Gli-Sufu antag	XBP1 UPR activ	697 NFkB inh	UPR CHOP act	Jurkat NFkB inh	CHOP inhibitor	Gli-Sufu confirm	Gli cytotox	Wnt3a counter
CCOc1cc(/C=C2\CCCC(C(=O)C(F)(F)F)=C2O)ccc1O	59.0*	-0.2	17.0	0.8	19.8	74.8*	7.2	0.6	-58.1
CCOc1ccc([N+](=O)[O-])cc1CNC1CCCCCCC1	51.8	-0.2	-23.2	0.3	0.8	.	20.7	7.0	-19.1
COCCOC(=O)c1[nH]c2c(c1C)C(=O)CC(c1cc(OC)c(OC)c(OC)c1)C2 (stereo not drawn)	34.5	-4.6	-17.4	-2.7	7.1	.	.	.	.
CCN(CC(=O)Nc1cc(Cl)ccc1C)C(=O)CSCc1c(C)noc1C	51.6	-4.0	7.9	0.9	-0.8	.	12.7	21.8	-10.1
O=S(=O)(Nc1cccc(-c2ccc3nncn3n2)c1)c1cc(F)ccc1F	-2.6	2.0	7.8	-2.0	0.9	.	.	.	.
CCC1(O)C(=O)OCc2c1cc1n(c2=O)Cc2cc3cc(O)ccc3nc2-1 (stereo not drawn)	52.0	.	.	.	.	.	64.1*	50.9*	-71.8
Cc1cc(=O)[nH]c(SCCCOc2ccc(F)cc2)n1	7.0	-1.1	7.2	1.0	-1.5	31.1	.	.	.
O=C(Nc1cccc(C(F)(F)F)c1)C1CCN(S(=O)(=O)c2ccc(N3CCCC3=O)cc2)CC1	53.2	-4.9	5.6	3.8	-0.5	.	57.6*	23.9	-8.7
COc1cc(Br)cc(/C=N/N(CCO)C2=NS(=O)(=O)c3ccccc32)c1OC	64.0*	9.2	2.1	3.1	-6.6	.	42.1	7.3	-12.2
CCCc1nc2c(ccc3ccccc32)cc1CC	-5.3	2.5	-8.2	0.1	3.1	.	.	.	.
Cc1ccc(C(=O)NNCC(=O)Nc2ccc(Cl)cc2F)cc1	-8.5	1.1	0.1	1.3	2.6	.	.	.	.
CCOc1ccc(-n2c(-c3ccccc3)c[n+]3c2CCC3)cc1	84.6*	4.6	1.7	2.2	41.7	5.7	87.9*	33.0*	41.3*
CC(C)OCCCNC(=O)c1ccc(CS(=O)(=O)c2cccc(C(F)(F)F)c2)o1	53.6	-3.2	1.3	0.5	15.3	.	19.2	19.0	-3.6
COc1ccc(-c2cnc3c(c2)CCC3(C#N)C#N)cc1	51.6	.	.	.	.	-26.8	61.1*	47.1*	-31.8
CC1(C)CC(=O)c2c(noc2-c2ccccc2)C1	75.2*	0.1	-26.8	6.7	-2.1	44.5	19.7	28.4*	-47.4
CCS(=O)(=O)c1nc(S(=O)(=O)c2ccc(C)cc2)c(N2CCOCC2)s1	53.5	-1.9	-4.2	-0.6	-4.7	.	20.7	14.9	7.3
COc1ccc(Cl)cc1NC(=O)CCc1nnc2ccc(N3CCN(C)CC3)nn12	59.8*	1.7	-25.7	-1.7	-0.2	.	35.9	13.0	-6.7
Cc1ccc(-c2nc(N)sc2C)cc1	0.2	0.9	-2.0	2.1	1.5	-7.6	.	.	.
Cc1c(Cl)c([N+](=O)[O-])nn1CC(=O)NCc1ccc(Cl)cc1	15.1	-1.2	-0.9	-0.9	8.5	.	.	.	.
c1ccc2c(Nc3ccc4c(c3)OCCO4)c3c(nc2c1)CCCC3	52.4	-3.4	-29.7	0.3	12.4	-15.7	31.7	-2.1	-23.8
N#Cc1c(N)nc2c(c1-c1ccco1)CCCCC2	97.6*	4.2	-7.6	0.7	0.7	.	27.4	18.9	-4.3
CC(C)(C)c1cc(CP(=O)(c2ccccc2)c2ccccc2)cc(C(C)(C)C)c1O	10.0	0.9	-36.9	0.2	-16.8	.	.	.	.
CN1CCN(C(CNC(=O)C(=O)Nc2ccc3c(c2)OCO3)c2ccc(F)cc2)CC1 (stereo not drawn)	53.6	1.0	-15.3	0.8	-20.9	.	20.4	9.3	-11.1
CCOc1ccc(-n2c(-c3ccc(Br)cc3)c[n+]3c2CCCCC3)cc1	86.1*	-3.5	-1.2	-0.7	29.9	0.8	88.2*	46.3*	22.6
CCOC(=O)C1=C(C)OC(N)=C(C#N)C1c1cc2cc(C)ccc2nc1N1CCCCC1 (stereo not drawn)	-10.2	1.0	-33.4	2.1	-14.4	31.6	.	.	.
SMILES	Gli-Sufu antag	XBP1 UPR activ	697 NFkB inh	UPR CHOP act	Jurkat NFkB inh	CHOP inhibitor	Gli-Sufu confirm	Gli cytotox	Wnt3a counter
CC(=O)Nc1ccc(S(=O)(=O)NCCC(=O)OCc2csc(CC(=O)Nc3ccccc3C)n2)cc1	-1.8	-1.7	1.9	-2.6	10.8	.	.	.	.
N#Cc1c(NC(=S)NC(=O)c2ccccc2)sc2c1CCC2	-24.7	0.1	-47.8	5.3	-46.2	60.5	.	.	.
CCOC(=O)C1=NN(C(=O)Nc2cccc(C(F)(F)F)c2)C2C(=O)N(c3cccc(C(F)(F)F)c3)C(=O)C12 (stereo not drawn)	70.5*	-0.5	17.7	-2.6	-15.9	3.8	24.5	-9.1	6.8
CSC1SCC2C(=O)N(C)C(C(C)C)C(=O)OCC(NC(=O)c3cnc4ccccc4n3)C(=O)NC(C)C(=O)N(C)C1C(=O)N(C)C(C(C)C)C(=O)OCC(NC(=O)c1cnc3ccccc3n1)C(=O)NC(C)C(=O)N2C (stereo not drawn)	80.2*	.	.	.	.	.	84.8*	72.6*	102.2*
CCOc1ccc(N/C=C/C(=O)c2ccc(OC)cc2)c([N+](=O)[O-])c1	-81.4	5.4	-80.1	3.9	-69.1	-8.6	.	.	.
Cc1sc2ncnc(NCc3cccs3)c2c1C	57.5*	6.3	-25.2	8.6	42.1	45.5	50.2*	25.6*	6.2
COC(=O)Nc1ccc(S(=O)(=O)NC2CCCCC2)cc1	13.5	-3.5	-18.1	1.3	7.0	.	.	.	.
O=C(c1ccc(CSc2nc3ccncc3[nH]2)cc1)N1CCN(c2cccc(Cl)c2)CC1	58.3*	2.7	-19.7	11.9	31.1	83.1*	67.2*	42.3*	8.1
CC(C)C[C@H](NC(=O)c1nc[nH]c1C(=O)NCc1ccc(CNC(=O)OC(C)(C)C)cc1)C(=O)OC(C)(C)C	-35.8	-3.1	21.2	0.3	-12.8	.	.	.	.
O=C1C(=O)N(C2CCS(=O)(=O)C2)C(c2cccc(O)c2)/C1=C(/O)c1ccc(Cl)cc1 (stereo not drawn)	-1.5	-1.8	3.7	1.7	1.9	.	.	.	.
